Experimental data from ChEMBL document CHEMBL5712087, “Targeting bromodomain-containing protein 4 (BRD4) inhibits MYC expression in colorectal cancer cells” (Neoplasia, 2019).
Calls of active or inactive are those of the source.

How the values were obtained:
HCT-116 [1] = test: Inhibition of colony formation in human HCT116 p53+/+ cells at 500 to 1000 nM by crystal violet staining analysis; assay type: functional, cell-based; conditions: dose 500-1000 nM
Method in brief: (§1)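 Exponentially growing cells (1-2x10^3) plated in six-well plates; after 48 h treated with indicated concentrations for 3–5 days, then methanol-fixed and crystal violet stained. Cell lines maintained at 37 °C, 5% CO2 in serum-supplemented medium, STR-validated, mycoplasma-tested, <15 passages.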

[2] = molecular target: Bromodomain-containing protein 4 (Homo sapiens) (UniProt O60885); conditions: LS174T, dose 500-1000 nM, time 24.0 hrs
COLO 320 = test: Inhibition of colony formation in human COLO 320 cells at 500 to 1000 nM by crystal violet staining analysis; assay type: functional, cell-based; conditions: dose 500-1000 nM; method in brief: as §1
[3] = molecular target: Bromodomain-containing protein 4 (Homo sapiens) (UniProt O60885); conditions: HCT-116, dose 500-1000 nM, time 24.0 hrs
[4] = molecular target: Bromodomain-containing protein 4 (Homo sapiens) (UniProt O60885); conditions: HCT-116, dose 500-1000 nM, time 24.0 hrs; remark: listed apart in the source
[5] = molecular target: Bromodomain-containing protein 4 (Homo sapiens) (UniProt O60885); conditions: DLD-1, dose 500-1000 nM, time 24.0 hrs
LS174T = test: Inhibition of colony formation in human LS174T cells at 500 to 1000 nM by crystal violet staining analysis; assay type: functional, cell-based; conditions: dose 500-1000 nM; method in brief: as §1
HT-29 = test: Inhibition of colony formation in human HT-29 cells at 500 to 1000 nM by crystal violet staining analysis; assay type: functional, cell-based; conditions: dose 500-1000 nM; method in brief: as §1
[6] = molecular target: Bromodomain-containing protein 4 (Homo sapiens) (UniProt O60885); conditions: COLO 320, dose 500-1000 nM, time 24.0 hrs
[7] = molecular target: Bromodomain-containing protein 4 (Homo sapiens) (UniProt O60885); conditions: HT-29, dose 500-1000 nM, time 24.0 hrs
[8] = molecular target: Bromodomain-containing protein 4 (Homo sapiens) (UniProt O60885); conditions: LS174T, dose 500-1000 nM, time 24.0 hrs; remark: listed apart in the source
HCT-116 [9] = test: Inhibition of colony formation in human HCT116 p53-/- cells at 500 to 1000 nM by crystal violet staining analysis; assay type: functional, cell-based; conditions: dose 500-1000 nM; method in brief: as §1
[10] = molecular target: Bromodomain-containing protein 4 (Homo sapiens) (UniProt O60885); conditions: SW480, dose 500-1000 nM, time 24.0 hrs
DLD-1 = test: Inhibition of colony formation in human DLD-1 cells at 500 to 1000 nM by crystal violet staining analysis; assay type: functional, cell-based; conditions: dose 500-1000 nM; method in brief: as §1
SW480 = test: Inhibition of colony formation in human SW480 cells at 500 to 1000 nM by crystal violet staining analysis; assay type: functional, cell-based; conditions: dose 500-1000 nM; method in brief: as §1
[11] = molecular target: Bromodomain-containing protein 4 (Homo sapiens) (UniProt O60885); conditions: LS174T, dose 500-1000 nM, time 24.0 hrs; remark: listed apart in the source

Measured: inhibition

Cc1sc2c(c1C)C(c1ccc(Cl)cc1)=N[C@@H](CC(=O)OC(C)(C)C)c1nnc(C)n1-2
active: all assays above
